# Source: ChEMBL document CHEMBL2086341, “COX inhibitors Indomethacin and Sulindac derivatives as antiproliferative agents: synthesis, biological evaluation, and mechanism investigation” (Eur J Med Chem, 2012)
# Calls of active or inactive are those of the source. No cut-off for these calls is given here.
# System: HT-29
# Test: Antiproliferative activity against human HT-29 cells after 72 hrs by MTT assay
# Type: functional, cell-based
# Conditions: Homo sapiens, HT-29, 72 h; read-out: IC50
# Outline: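 HT29 colon cells grown in RPMI 1640 with 10% FBS, 2 mmol/l glutamine, 1 mmol/l pyruvate and penicillin-streptomycin at 37 °C, 5% CO2. Cells seeded at 4000/well and attached for 24 h. Treated 72 h with 1000 to 0.32 µM (5-fold dilutions), final DMSO <0.1%; DMSO vehicle controls. MTT 0.5 mg/ml for 2 h, solubilized in DMSO, A570 read. Run in quadruplicate.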
row,SMILES,IC50 [µM]
1,COc1ccc2c(c1)c(CC(=O)NCCN1CCOCC1)c(C)n2C(=O)c1cc(OC)c(OC)c(OC)c1,611
2,COc1cccc(NC(=O)Cc2c(C)n(C(=O)c3ccc(Cl)cc3)c3ccc(OC)cc23)c1,1190
3,CC1=C(CC(=O)O)c2cc(F)ccc2/C1=C\c1ccc([S+](C)[O-])cc1 (stereo not drawn) [SULINDAC],1730
4,CC1=C(CC(=O)NCCCN(C)C)c2cc(F)ccc2/C1=C\c1ccc([S+](C)[O-])cc1 (stereo not drawn),465
5,CC1=C(CC(=O)NCCN(C)C)c2cc(F)ccc2/C1=C\c1ccc2ccccc2c1,271
6,CC1=C(CC(=O)NCCC(C)C)c2cc(F)ccc2/C1=C\c1ccc([S+](C)[O-])cc1 (stereo not drawn),1430
7,CC1=C(CC(=O)Nc2ccc(Cl)cc2)c2cc(F)ccc2/C1=C\c1ccc([S+](C)[O-])cc1 (stereo not drawn),1700
8,CC1=C(CC(=O)Nc2ccc(C#N)cc2)c2cc(F)ccc2/C1=C\c1ccc([S+](C)[O-])cc1 (stereo not drawn),2580
9,COc1ccc2c(c1)c(CC(=O)NCCN1CCCCC1)c(C)n2C(=O)c1ccc(Cl)cc1,277
10,COc1ccc2c(c1)c(CC(=O)Nc1ccccc1OC)c(C)n2C(=O)c1ccc(Cl)cc1,1120
11,CCCCCCCCNC(=O)CC1=C(C)/C(=C/c2ccc([S+](C)[O-])cc2)c2ccc(F)cc21 (stereo not drawn),307
12,CCCCCC(C)NC(=O)CC1=C(C)/C(=C/c2ccc([S+](C)[O-])cc2)c2ccc(F)cc21 (stereo not drawn),2140
13,COc1ccc2c(c1)c(CC(=O)O)c(C)n2C(=O)c1ccc(Cl)cc1 [INDOMETHACIN],1050
14,CCCCCCNC(=O)Cc1c(C)n(C(=O)c2ccc(Cl)cc2)c2ccc(OC)cc12,1330
15,COc1ccc(NC(=O)CC2=C(C)/C(=C/c3ccc([S+](C)[O-])cc3)c3ccc(F)cc32)cc1 (stereo not drawn),2540

# Second part, the compound after the results:
row,IC50 [µM],SMILES
1,140,COc1cc(/C=C2/C(C)=C(CC(=O)NCCN(C)C)c3cc(F)ccc32)cc(OC)c1OC
2,20,CC1=C(CC(=O)NCCN(C)C)c2cc(F)ccc2/C1=C\c1ccc(Br)cc1
3,68,COc1ccc2c(c1)c(CC(=O)Nc1ccc(Cl)cc1)c(C)n2C(=O)c1ccc(Cl)cc1
4,11.3,CSc1ccc(/C=C2/C(C)=C(CC(=O)NCCN(C)C)c3cc(F)ccc32)cc1
5,2.7,COc1ccc2c(c1)c(CC(=O)NCCN(C)C)c(C)n2C(=O)c1cc(OC)c(OC)c(OC)c1
6,110,COc1ccc2c(c1)c(CC(=O)NCCCCCNC(=O)Cc1c(C)n(C(=O)c3ccc(Cl)cc3)c3ccc(OC)cc13)c(C)n2C(=O)c1ccc(Cl)cc1
7,170,COc1ccc2c(c1)c(CC(=O)NCCN(C)C)c(C)n2C(=O)c1ccc(Cl)cc1
8,38,COc1ccc2c(c1)c(CC(=O)NCCN1CCCC1)c(C)n2C(=O)c1ccc(Cl)cc1
9,34,COc1ccc2c(c1)c(CC(=O)NCCN1CCCC1)c(C)n2C(=O)c1cc(OC)c(OC)c(OC)c1
10,52,COc1ccc2c(c1)c(CC(=O)Nc1ccc(I)cc1)c(C)n2C(=O)c1ccc(Cl)cc1
11,29,COc1ccc2c(c1)c(CC(=O)NCCN(C)C)c(C)n2C(=O)c1ccc2ccccc2c1
12,12.4,CC1=C(CC(=O)NCCN(C)C)c2cc(F)ccc2/C1=C\c1ccc(Cl)cc1
13,13.5,COc1ccc2c(c1)c(CC(=O)NCCN(C)C)c(C)n2C(=O)c1ccc(Br)cc1
14,124,CCCCNC(=O)CC1=C(C)/C(=C/c2ccc([S+](C)[O-])cc2)c2ccc(F)cc21 (stereo not drawn)
15,20,COc1ccc(/C=C2/C(C)=C(CC(=O)NCCN(C)C)c3cc(F)ccc32)cc1
16,52,CC1=C(CC(=O)NCCN2CCCC2)c2cc(F)ccc2/C1=C\c1ccc([S+](C)[O-])cc1 (stereo not drawn)
17,7.7,COc1ccc2c(c1)c(CC(=O)NCCN(C)C)c(C)n2S(=O)(=O)c1ccccc1
18,17.8,COc1ccc(C(=O)n2c(C)c(CC(=O)NCCN(C)C)c3cc(OC)ccc32)cc1
19,44,COc1ccc2c(c1)c(CC(=O)NCCN(C)C)c(C)n2C(=O)c1ccc(OC)c(OC)c1
20,53,CCCCCCNC(=O)CC1=C(C)/C(=C/c2ccc([S+](C)[O-])cc2)c2ccc(F)cc21 (stereo not drawn)
21,47,CC1=C(CC(=O)NCCN(C)C)c2cc(F)ccc2/C1=C\c1ccc([S+](C)[O-])cc1 (stereo not drawn)

# Same assay, conditions: ht-29
row,IC50,SMILES
1,ND(Insoluble),COc1ccc2c(c1)c(CC(=O)NCCN1CCOCC1)c(C)n2C(=O)c1ccc(OC)c(OC)c1
2,ND(Insoluble),COc1ccc2c(c1)c(CC(=O)NCc1ccc(CNC(=O)Cc3c(C)n(C(=O)c4ccc(Cl)cc4)c4ccc(OC)cc34)cc1)c(C)n2C(=O)c1ccc(Cl)cc1
3,ND(Insoluble),COc1ccc2c(c1)c(CC(=O)NCCN1CCOCC1)c(C)n2C(=O)c1ccc(Br)cc1

# System: not listed separately
# Test: Solubility of the compound in RPMI 1640 cell culture medium
# Type: physicochemical
# Conditions: not given
row,solubility,SMILES
1,Insoluble,COc1ccc2c(c1)c(CC(=O)NCCN1CCOCC1)c(C)n2C(=O)c1ccc(OC)c(OC)c1
2,Insoluble,COc1ccc2c(c1)c(CC(=O)NCc1ccc(CNC(=O)Cc3c(C)n(C(=O)c4ccc(Cl)cc4)c4ccc(OC)cc34)cc1)c(C)n2C(=O)c1ccc(Cl)cc1
3,Insoluble,COc1ccc2c(c1)c(CC(=O)NCCN1CCOCC1)c(C)n2C(=O)c1ccc(Br)cc1

# System: SK-BR-3
# Test: Antiproliferative activity against human SKBR3 cells after 72 hrs by MTT assay
# Type: functional, cell-based
# Conditions: SK-BR-3, 72 h
row,IC50 [µM],SMILES
1,4.63,COc1ccc2c(c1)c(CC(=O)NCCN(C)C)c(C)n2C(=O)c1cc(OC)c(OC)c(OC)c1
2,4.81,COc1ccc2c(c1)c(CC(=O)NCCN(C)C)c(C)n2C(=O)c1ccc(Br)cc1
3,6.39,COc1ccc2c(c1)c(CC(=O)NCCN(C)C)c(C)n2S(=O)(=O)c1ccccc1

# System: NCI-H292
# Test: Antiproliferative activity against human NCI-H292 cells after 72 hrs by MTT assay
# Type: functional, cell-based
# Conditions: NCI-H292, 72 h
row,IC50 [µM],SMILES
1,0.51,COc1ccc2c(c1)c(CC(=O)NCCN(C)C)c(C)n2C(=O)c1cc(OC)c(OC)c(OC)c1
2,3.47,COc1ccc2c(c1)c(CC(=O)NCCN(C)C)c(C)n2C(=O)c1ccc(Br)cc1
3,4.85,COc1ccc2c(c1)c(CC(=O)NCCN(C)C)c(C)n2S(=O)(=O)c1ccccc1

# System: NCI-H522
# Test: Antiproliferative activity against human NCI-H522 cells after 72 hrs by MTT assay
# Type: functional, cell-based
# Conditions: NCI-H522, 72 h
row,IC50 [µM],SMILES
1,3,COc1ccc2c(c1)c(CC(=O)NCCN(C)C)c(C)n2C(=O)c1cc(OC)c(OC)c(OC)c1
2,10.6,COc1ccc2c(c1)c(CC(=O)NCCN(C)C)c(C)n2C(=O)c1ccc(Br)cc1
3,14.1,COc1ccc2c(c1)c(CC(=O)NCCN(C)C)c(C)n2S(=O)(=O)c1ccccc1

# System: not listed separately
# Test: Antiproliferative activity against human MDA468 cells after 72 hrs by MTT assay
# Type: functional, cell-based
# Conditions: MDA-MB-468, 72 h
row,SMILES,IC50 [µM]
1,COc1ccc2c(c1)c(CC(=O)NCCN(C)C)c(C)n2C(=O)c1cc(OC)c(OC)c(OC)c1,2.87
2,COc1ccc2c(c1)c(CC(=O)NCCN(C)C)c(C)n2C(=O)c1ccc(Br)cc1,2.91
3,COc1ccc2c(c1)c(CC(=O)NCCN(C)C)c(C)n2S(=O)(=O)c1ccccc1,15.9

# System: MCF7
# Test: Antiproliferative activity against human MCF7 cells after 72 hrs by MTT assay
# Type: functional, cell-based
# Conditions: MCF7, 72 h
row,IC50 [µM],SMILES
1,0.9,COc1ccc2c(c1)c(CC(=O)NCCN(C)C)c(C)n2C(=O)c1cc(OC)c(OC)c(OC)c1
2,9.53,COc1ccc2c(c1)c(CC(=O)NCCN(C)C)c(C)n2C(=O)c1ccc(Br)cc1
3,4.88,COc1ccc2c(c1)c(CC(=O)NCCN(C)C)c(C)n2S(=O)(=O)c1ccccc1

# System: IMR-90
# Test: Cytotoxicity against human IMR90 cells after 72 hrs by MTT assay
# Type: cell-based
# Conditions: IMR-90, 72 h
row,SMILES,IC50 [µM]
1,COc1ccc2c(c1)c(CC(=O)NCCN(C)C)c(C)n2C(=O)c1cc(OC)c(OC)c(OC)c1,17.2
2,COc1ccc2c(c1)c(CC(=O)NCCN(C)C)c(C)n2C(=O)c1ccc(Br)cc1,41.7
3,COc1ccc2c(c1)c(CC(=O)NCCN(C)C)c(C)n2S(=O)(=O)c1ccccc1,18.7

# Species on record: Bos taurus
# Test: Inhibition of bovine tubulin polymerization at 25 uM using microtubule-associated protein rich tubulin measured for 20 mins by spectrophotometry
# Conditions: not given
# Outline: (§1)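 Bovine brain MAP-rich tubulin at 2 mg/ml in 80 mM PIPES pH 6.9, 2 mM MgCl2, 0.5 mM EGTA, 5% glycerol. Mixed with compound in DMSO or DMSO control at 37 °C. Polymerization started with GTP (2 µl of 1 mM stock) and followed as absorbance at 340 nm over 20 min.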
row,inhibition,SMILES
1,Active,COc1ccc2c(c1)c(CC(=O)NCCN(C)C)c(C)n2C(=O)c1cc(OC)c(OC)c(OC)c1
2,Active,COc1ccc2c(c1)c(CC(=O)NCCN(C)C)c(C)n2C(=O)c1ccc(Br)cc1
3,Active,COc1ccc2c(c1)c(CC(=O)NCCN(C)C)c(C)n2S(=O)(=O)c1ccccc1

# Species on record: Bos taurus
# Test: Inhibition of bovine tubulin polymerization using microtubule-associated protein rich tubulin measured for 20 mins by spectrophotometry
# Conditions: not given
# Outline: as §1
row,inhibition,SMILES
1,Dose-dependent effect,COc1ccc2c(c1)c(CC(=O)NCCN(C)C)c(C)n2C(=O)c1cc(OC)c(OC)c(OC)c1

# Species on record: Bos taurus
# Test: Inhibition of bovine tubulin polymerization at 8 uM using microtubule-associated protein rich tubulin at 10 mins by spectrophotometry relative to control
# Conditions: not given
# Outline: as §1
row,inhibition [%],SMILES
1,20,COc1ccc2c(c1)c(CC(=O)NCCN(C)C)c(C)n2C(=O)c1cc(OC)c(OC)c(OC)c1

# Species on record: Bos taurus
# Test: Inhibition of bovine tubulin polymerization at 10 uM using microtubule-associated protein rich tubulin at 10 mins by spectrophotometry relative to control
# Conditions: not given
# Outline: as §1
row,inhibition [%],SMILES
1,56,COc1ccc2c(c1)c(CC(=O)NCCN(C)C)c(C)n2C(=O)c1cc(OC)c(OC)c(OC)c1

# Species on record: Bos taurus
# Test: Induction of bovine tubulin polymerization at 2 uM using microtubule-associated protein rich tubulin measured for 20 mins by spectrophotometry
# Conditions: not given
# Outline: as §1
row,Activity,SMILES
1,Active,COc1ccc2c(c1)c(CC(=O)NCCN(C)C)c(C)n2C(=O)c1cc(OC)c(OC)c(OC)c1

# Species on record: Bos taurus
# Test: Induction of bovine tubulin polymerization at 5 uM using microtubule-associated protein rich tubulin measured for 20 mins by spectrophotometry
# Conditions: not given
# Outline: as §1
row,Activity,SMILES
1,Active,COc1ccc2c(c1)c(CC(=O)NCCN(C)C)c(C)n2C(=O)c1cc(OC)c(OC)c(OC)c1
